# From ChEMBL document CHEMBL3603828, “Imine/amide-imidazole conjugates derived from 5-amino-4-cyano-N1-substituted benzyl imidazole: Microwave-assisted synthesis and anticancer activity via selective topoisomerase-II-α inhibition” (Bioorg Med Chem, 2015)
# pIC50: −log10 of the molar value. Calls of active or inactive are those of the source. No cut-off for these calls is given here.
# Legend:
# PBMC = assay: Cytotoxic activity against human PBMC by MTT assay; type: cell-based
# How it was run: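 Human peripheral blood mononuclear cells served as the normal control in an MTT read-out. Formazan was formed over 4 h at room temperature in the dark, dissolved in DMSO and read at 570 nm. Results are mean SD of three independent experiments.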
# [1] = Antiproliferative activity against human H460 cells by MTT assay; type: functional, cell-based; settings: NCI-H460
# How it was run: (§1)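 Cells from NCCS were grown in DMEM with 10% FBS and antibiotics at 37 °C under 5% CO₂. They were seeded at 8000 cells/well after trypan blue counting. Compounds were made up as 100 mM DMSO stocks and diluted in serum-free DMEM. MTT was added and cells were held 4 h at room temperature in the dark. Formazan was dissolved in DMSO and read at 570 nm. Values are averages of three independent experiments, each run in triplicate.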
# A549 [2] = assay: Antiproliferative activity against human A549 cells by MTT assay; type: functional, cell-based; how it was run: as §1
# HepG2 [3] = assay: Antiproliferative activity against human HepG2 cells by MTT assay; type: functional, cell-based; how it was run: as §1
# [4] = target: T1, DNA topoisomerase 2-alpha (Homo sapiens, UniProt P11388); assay: Inhibition of human topoisomerase-2 alpha assessed as reduction in enzyme-mediated kinetoplast DNA decatenation at 100 uM incubated for 30 mins by ethidium bromide staining based agarose gel electrophoresis method
# T1 sequence (P11388 whole entry): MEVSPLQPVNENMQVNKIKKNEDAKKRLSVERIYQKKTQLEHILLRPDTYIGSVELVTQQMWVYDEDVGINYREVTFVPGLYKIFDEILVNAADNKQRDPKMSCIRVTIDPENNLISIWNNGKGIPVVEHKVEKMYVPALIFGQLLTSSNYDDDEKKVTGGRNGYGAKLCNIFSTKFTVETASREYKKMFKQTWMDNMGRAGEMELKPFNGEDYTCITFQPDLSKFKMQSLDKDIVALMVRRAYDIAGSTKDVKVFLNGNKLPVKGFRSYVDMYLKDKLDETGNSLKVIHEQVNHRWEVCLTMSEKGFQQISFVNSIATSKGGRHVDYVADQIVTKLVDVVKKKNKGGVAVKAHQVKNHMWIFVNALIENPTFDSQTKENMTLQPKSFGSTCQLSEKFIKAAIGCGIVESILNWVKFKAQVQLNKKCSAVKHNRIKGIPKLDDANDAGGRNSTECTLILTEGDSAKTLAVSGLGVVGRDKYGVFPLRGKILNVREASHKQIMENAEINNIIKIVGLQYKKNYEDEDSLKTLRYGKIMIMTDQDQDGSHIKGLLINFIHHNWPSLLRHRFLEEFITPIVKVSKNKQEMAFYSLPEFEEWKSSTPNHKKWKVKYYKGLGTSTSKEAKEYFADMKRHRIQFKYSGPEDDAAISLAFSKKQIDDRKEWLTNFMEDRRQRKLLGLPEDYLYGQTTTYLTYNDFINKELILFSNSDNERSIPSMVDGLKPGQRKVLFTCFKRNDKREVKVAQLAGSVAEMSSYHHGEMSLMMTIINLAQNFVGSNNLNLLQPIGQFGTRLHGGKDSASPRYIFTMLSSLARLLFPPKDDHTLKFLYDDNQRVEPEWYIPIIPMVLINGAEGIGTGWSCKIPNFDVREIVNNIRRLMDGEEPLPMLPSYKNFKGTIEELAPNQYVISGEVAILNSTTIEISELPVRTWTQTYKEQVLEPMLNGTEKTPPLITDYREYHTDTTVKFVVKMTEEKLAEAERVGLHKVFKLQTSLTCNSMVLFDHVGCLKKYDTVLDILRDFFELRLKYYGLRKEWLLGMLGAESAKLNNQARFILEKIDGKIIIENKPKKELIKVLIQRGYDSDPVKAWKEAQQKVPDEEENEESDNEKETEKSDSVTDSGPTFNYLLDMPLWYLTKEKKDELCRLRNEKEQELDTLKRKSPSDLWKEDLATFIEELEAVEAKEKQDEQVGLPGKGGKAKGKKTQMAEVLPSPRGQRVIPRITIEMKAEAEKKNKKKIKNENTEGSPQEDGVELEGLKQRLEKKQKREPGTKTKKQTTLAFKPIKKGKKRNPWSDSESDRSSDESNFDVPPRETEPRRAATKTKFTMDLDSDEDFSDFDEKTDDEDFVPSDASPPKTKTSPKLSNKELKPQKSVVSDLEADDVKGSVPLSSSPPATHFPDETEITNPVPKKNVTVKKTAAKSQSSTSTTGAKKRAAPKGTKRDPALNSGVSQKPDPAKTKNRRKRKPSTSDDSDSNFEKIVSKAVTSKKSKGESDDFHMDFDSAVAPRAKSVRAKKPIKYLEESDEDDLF
# How it was run: (§2)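 Reactions with 2–4 units purified human topoisomerase II and 150 ng kDNA were set up on ice. Buffer was Tris-HCl pH 8 with NaCl, MgCl₂, DTT, BSA and ATP, and drug was 100 µM. Incubation was 30 min at 37 °C, then SDS and proteinase K for 15 min. Products were resolved on 1% agarose with ethidium bromide, visualized under UV and quantified.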
# NCI-H460 [5] = assay: Induction of ROS generation in human H460 cells at 1 to 25 uM incubated for 24 hrs by DHE staining based assay; type: functional, cell-based
# How it was run: (§3)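 Cells were seeded in DMEM/10% FBS at 8000 per well and treated for 24 h. They were washed with PBS, stained with DHE for 30 min at 37 °C and washed with ice-cold PBS. Fluorescence OD was then read on a microplate reader.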
# [6] = target: T1, DNA topoisomerase 2-alpha; assay: Inhibition of human topoisomerase-2 alpha assessed as reduction in enzyme-mediated kinetoplast DNA decatenation incubated for 30 mins by ethidium bromide staining based agarose gel electrophoresis method; how it was run: as §2
# A549 [7] = assay: Induction of mitochondrial membrane depolarization in human A549 cells at 1 to 25 uM incubated for 24 hrs by JC1 staining based assay; type: functional, cell-based
# How it was run: (§4)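 Cells were seeded at 8000 per well and treated for 24 h. JC-1 dye was added directly to the medium for 30 min at 37 °C, then excess dye was washed off with PBS. Membrane potential was read as the OD590/OD527 ratio.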
# NCI-H460 [8] = assay: Induction of mitochondrial membrane depolarization in human H460 cells at 1 to 25 uM incubated for 24 hrs by JC1 staining based assay; type: functional, cell-based; how it was run: as §4
# [9] = target: T2, DNA topoisomerase 1 (Homo sapiens) (UniProt P11387); assay: Inhibition of human topoisomerase-1 assessed as reduction in enzyme-mediated DNA relaxation at 100 uM incubated for 30 mins by ethidium bromide staining based agarose gel electrophoresis method
# T2 sequence (whole entry): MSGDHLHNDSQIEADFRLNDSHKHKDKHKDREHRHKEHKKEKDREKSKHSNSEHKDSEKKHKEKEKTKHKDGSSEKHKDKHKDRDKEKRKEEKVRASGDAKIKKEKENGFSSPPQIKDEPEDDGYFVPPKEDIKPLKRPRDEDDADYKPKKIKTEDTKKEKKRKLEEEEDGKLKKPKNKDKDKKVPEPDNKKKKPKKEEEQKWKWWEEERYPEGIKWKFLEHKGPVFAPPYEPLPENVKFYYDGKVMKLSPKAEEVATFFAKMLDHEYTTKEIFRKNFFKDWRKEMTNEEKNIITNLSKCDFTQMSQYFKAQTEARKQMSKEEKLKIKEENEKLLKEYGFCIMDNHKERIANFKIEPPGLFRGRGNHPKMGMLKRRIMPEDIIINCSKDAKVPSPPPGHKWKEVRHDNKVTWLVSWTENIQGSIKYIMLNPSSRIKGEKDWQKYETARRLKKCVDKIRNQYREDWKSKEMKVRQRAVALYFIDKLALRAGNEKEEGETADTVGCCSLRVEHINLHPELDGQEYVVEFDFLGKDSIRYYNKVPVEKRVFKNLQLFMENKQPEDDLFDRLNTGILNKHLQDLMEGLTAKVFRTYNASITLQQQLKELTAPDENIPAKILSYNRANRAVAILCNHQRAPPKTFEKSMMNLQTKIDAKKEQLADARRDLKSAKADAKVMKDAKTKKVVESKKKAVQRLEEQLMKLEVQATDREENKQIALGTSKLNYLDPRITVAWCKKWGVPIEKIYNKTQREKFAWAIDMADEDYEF
# How it was run: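 Purified human Topo I was used with 250 ng supercoiled DNA. Buffer was Tris-HCl pH 7.9 with EDTA, NaCl, BSA, spermidine and glycerol. Compound was 100 µM in DMSO, with 30 min incubation at 37 °C. Reactions were stopped with SDS and proteinase K at 70 °C for 15 min. Products were run on 1% agarose in TAE.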
# HepG2 [10] = assay: Induction of mitochondrial membrane depolarization in human HepG2 cells at 1 to 25 uM incubated for 24 hrs by JC1 staining based assay; type: functional, cell-based; how it was run: as §4
# A549 [11] = assay: Induction of ROS generation in human A549 cells at 1 to 25 uM incubated for 24 hrs by DHE staining based assay; type: functional, cell-based; how it was run: as §3
# HepG2 [12] = assay: Induction of ROS generation in human HepG2 cells at 1 to 25 uM incubated for 24 hrs by DHE staining based assay; type: functional, cell-based; how it was run: as §3
SMILES,Activity (PBMC),pIC50 [1],pIC50 (A549 [2]),pIC50 (HepG2 [3]),inhibition [4],Activity (NCI-H460 [5]),pIC50 [6],Activity (A549 [7]),Activity (NCI-H460 [8]),inhibition [9],Activity (HepG2 [10]),Activity (A549 [11]),Activity (HepG2 [12])
N#Cc1ncn(Cc2ccccc2Cl)c1/N=C/c1ccc(Cl)cc1,Non-toxic,4.55,4.51,4.51,–,–,–,–,–,–,–,–,–
COc1cc([C@@H]2c3cc4c(cc3[C@@H](O[C@@H]3O[C@@H]5CO[C@@H](C)O[C@H]5[C@H](O)[C@H]3O)[C@H]3COC(=O)[C@H]23)OCO4)cc(OC)c1O [ETOPOSIDE],Non-toxic,< 4.52,4.74,4.68,Active,–,–,–,–,–,–,–,–
N#Cc1ncn(Cc2ccccc2Cl)c1/N=C/c1cc(Cl)cc(Cl)c1O,Non-toxic,4.95,5.12,4.92,Active,Dose-dependent effect,4.46,Active,Active,inactive,Active,Dose-dependent effect,Dose-dependent effect
COc1ccc(OC)c(/C=N/c2c(C#N)ncn2Cc2ccccc2Cl)c1,Non-toxic,4.55,4.74,4.70,–,–,–,–,–,–,–,–,–
COc1ccc(/C=N/c2c(C#N)ncn2Cc2ccccc2Cl)cc1OC,Non-toxic,–,< 4.30,< 4.30,–,–,–,–,–,–,–,–,–
N#Cc1ncn(Cc2ccccc2Cl)c1/N=C/c1c[nH]c2ccccc12,Non-toxic,4.84,4.96,4.82,Active,–,–,–,–,–,–,–,–
N#Cc1ncn(Cc2ccccc2Cl)c1/N=C/c1ccc(O)cc1,Non-toxic,< 4.40,4.45,4.42,–,–,–,–,–,–,–,–,–
COc1cc(/C=N/c2c(C#N)ncn2Cc2ccccc2Cl)ccc1O,Non-toxic,–,4.41,< 4.40,–,–,–,–,–,–,–,–,–
N#Cc1ncn(Cc2ccccc2Cl)c1/N=C/c1ccccc1[N+](=O)[O-],Non-toxic,–,4.43,4.40,–,–,–,–,–,–,–,–,–
